Data from ChEMBL document CHEMBL1146470, “Highly hydroxylated triterpenes from Salvia kronenburgii” (J Nat Prod, 2004).
In brackets after ≈: the same amount, converted by molar mass.

Tests used:
A2780 = assay: Cytotoxicity against human A2780 cells; assay type: functional, cell-based
Summary of the method: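 Run on the human ovarian cancer line A2780 by a previously described protocol, with actinomycin D at 2 μg/mL as the positive control.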

NCI-H460 = assay: Cytotoxicity against human H460 cells; assay type: functional
RXF 393 = assay: Cytotoxicity against human RXF393 cells; assay type: functional
Summary of the method: (§1)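 NCI 60-cell-line panel screen over a 5-log dose range; growth inhibition expressed as log GI50. Preceded by an NCI one-dose primary screen on three lines (H460, MCF7, SF-268) reported as growth percentages.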

EKVX = assay: Cytotoxicity against human EKVX cells; assay type: functional; summary of the method: as §1
MCF7 = assay: Cytotoxicity against human MCF7 cells; assay type: functional
T47D = assay: Cytotoxicity against human T47D cells; assay type: functional; summary of the method: as §1
SF-268 = assay: Cytotoxicity against human SF268 cells; assay type: functional

| Compound | IC50 (A2780) | also measured |
| --- | --- | --- |
| CC1(C)CC[C@]2(C)CC[C@]3(C)C(=C[C@@H](O)[C@@H]4[C@@]5(C)[C@H](O)[C@@H](O)[C@H](O)C(C)(C)[C@@H]5CC[C@]43C)[C@@H]2C1 | 27.9 µg/mL (≈ 58.8 µM) |  |
| CC(=O)O[C@H]1[C@H](O)[C@@H](O)[C@]2(C)C3=CC=C4[C@@H]5CC(C)(C)CC[C@]5(C)CC[C@@]4(C)[C@]3(C)CC[C@H]2C1(C)C | 36.9 µg/mL (≈ 74 µM) |  |
| CC(=O)O[C@@H]1C[C@@]2(C)C(=CC[C@]3(C)[C@@H]2[C@H](O)C=C2[C@@H]4[C@@H](C)[C@H](C)CC[C@]4(C)CC[C@]23C)C(C)(C)[C@H]1O | 34.2 µg/mL (≈ 68.6 µM) |  |
| CC(=O)O[C@H]1[C@H](O)[C@@H](O)[C@]2(C)[C@H]3[C@H](O)C=C4[C@@H]5CC(C)(C)CC[C@]5(C)CC[C@@]4(C)[C@]3(C)CC[C@H]2C1(C)C | 38.5 µg/mL (≈ 74.5 µM) |  |
| CC(=O)O[C@H]1[C@H](O)C[C@]2(C)C3=CC=C4[C@@H]5[C@@H](C)[C@@](C)(O)CC[C@]5(C)CC[C@@]4(C)[C@]3(C)CC[C@H]2C1(C)C | 33.3 µg/mL (≈ 66.8 µM) |  |
| CC(=O)O[C@H]1[C@H](O)[C@@H](O)[C@]2(C)[C@H]3C(=O)C=C4[C@@H]5[C@@H](C)[C@H](C)CC[C@]5(C)CC[C@@]4(C)[C@]3(C)CC[C@H]2C1(C)C | 26 µg/mL (≈ 50.5 µM) |  |
| C[C@H]1[C@H](C)CC[C@]2(C)CC[C@]3(C)C(=C[C@@H](O)[C@@H]4[C@@]5(C)[C@H](O)[C@@H](O)[C@H](O)C(C)(C)[C@@H]5CC[C@]43C)[C@H]12 | 27.7 µg/mL (≈ 58.3 µM) | Activity (NCI-H460): -45%; GI50 (RXF 393): 363 nM; GI50 (EKVX): 21.9 nM; Activity (MCF7): -25%; GI50 (T47D): 18600 nM; Activity (SF-268): 18% |
| CC(=O)O[C@H]1[C@H](O)[C@@H](O)[C@]2(C)[C@H]3[C@H](O)C=C4[C@@H]5[C@@H](C)[C@H](C)CC[C@]5(C)CC[C@@]4(C)[C@]3(C)CC[C@H]2C1(C)C | 32.5 µg/mL (≈ 62.9 µM) |  |
| CC(=O)O[C@H]1[C@H](O)[C@@H](O)[C@]2(C)C3=CC=C4[C@@H]5[C@@H](C)[C@H](C)CC[C@]5(C)CC[C@@]4(C)[C@]3(C)CC[C@H]2C1(C)C | 37.5 µg/mL (≈ 75.2 µM) |  |
| CC1(C)C[C@H]2C3=C[C@@H](O)[C@@H]4[C@@]5(C)CC[C@H](O)C(C)(C)[C@@H]5CC[C@@]4(C)[C@@]3(C)CC[C@@]2(C)C[C@H]1O [SALVINEMOROL] | 8.6 µg/mL (≈ 18.7 µM) |  |
| C[C@H]1[C@H](C)[C@H]2C3=C[C@@H](O)[C@@H]4[C@@]5(C)CC[C@H](O)C(C)(C)[C@@H]5CC[C@@]4(C)[C@]3(C)CC[C@@]2(C)C[C@H]1O [SALVISTAMINEOL] | 21 µg/mL (≈ 45.8 µM) |  |
